The values below come from ChEMBL document CHEMBL1153580, “Synthesis and pharmacological investigation of 3-(substituted 1-phenylethanone)-4-(substituted phenyl)-1, 2, 3, 4-tetrahydropyrimidine-5-carboxylates” (Eur J Med Chem, 2009).

As a reminder, the inhibition in vivo is the percentage by which the read-out fell short of the control.

The test system of one series is Rattus norvegicus. The series is described as follows: Antihypertensive activity in Norwegian albino rat assessed as inhibition of DOCA salt-induced systolic blood pressure at 10 mg/kg, po after 15 mins by non-invasive tail-cuff method. As to conditions: Artery, 0.25 h. It is filed as functional.
Consider `CCOC(=O)C1=C(C)NC(OC)N(CC(=O)c2ccc(Cl)cc2)C1c1ccccc1` (stereo unspecified), for which the inhibition in vivo at 10 mg/kg was found to be 0.7%.

The test system of the next series is Rattus norvegicus. Description: Antihypertensive activity in Norwegian albino rat assessed as inhibition of DOCA salt-induced systolic blood pressure at 10 mg/kg, po after 180 mins by non-invasive tail-cuff method. The class given is functional. As to conditions: Artery, 3 h. The procedure, abridged: (§1)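 Male rats (200–250 g), uninephrectomized under pentobarbital (50 mg/kg i.p.); one week later DOCA s.c. 30–50 mg/kg/week, with 1% w/v NaCl in drinking water. Groups of six, trained in restrainer, tail warmed at 33–34 °C. Compound in 0.5% CMC, 10 mg/kg orally. Systolic pressure read by tail-cuff before dosing and from 1 h after; three readings averaged. ANOVA.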
Turning to `CCOC(=O)C1=C(C)NC(OC)N(CC(=O)c2ccc(Cl)cc2)C1c1ccccc1` (stereo unspecified), the inhibition in vivo at 10 mg/kg was found to be 28%.

The next series relates to Rattus norvegicus. The series is described as follows: Antihypertensive activity in Norwegian albino rat assessed as inhibition of DOCA salt-induced systolic blood pressure at 10 mg/kg, po after 60 mins by non-invasive tail-cuff method. It is filed as functional. Conditions: Artery, 1 h. The procedure, abridged: as §1
In the case of `CCOC(=O)C1=C(C)NC(OC)N(CC(=O)c2ccc(Cl)cc2)C1c1ccccc1` (stereo unspecified), the inhibition in vivo at 10 mg/kg is 13.8%.

The subject of another series is Rattus norvegicus. The series is described as follows: Antiinflammatory activity in Norwegian albino rat assessed as inhibition of carrageenan-induced paw edema at 100 mg/kg, po after administered 60 mins prior to carrageenan-challenge measured after 5 hrs.
Conditions: not given
The class given is functional. The essentials:
(§2)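 Compound given orally as 100 mg/kg suspension in 0.5% CMC. 60 min later, carrageenan injected sub-plantar into the left hind paw. Paw volume measured within 30 s of injection, then at 1–5 h. % inhibition = [1−(Dt/Dc)]×100, where Dt and Dc are mean relative paw-volume changes in test and control. ANOVA.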
A general note: The carrageenan paw model is a standard test of acute inflammation.
In the case of `CCOC(=O)C1=C(C)NC(OC)N(CC(=O)c2ccc(Cl)cc2)C1c1ccccc1` (stereo unspecified), the inhibition in vivo at 100 mg/kg amounted to 42%.

In another series the test system is Rattus norvegicus. The series is described as follows: Antihypertensive activity in Norwegian albino rat assessed as inhibition of DOCA salt-induced systolic blood pressure at 10 mg/kg, po after 300 mins by non-invasive tail-cuff method. Conditions: Artery, 5 h. It is filed as functional. The essentials: as §1
As to `CCOC(=O)C1=C(C)NC(OC)N(CC(=O)c2ccc(Cl)cc2)C1c1ccccc1` (stereo unspecified), the inhibition in vivo at 10 mg/kg was 38.2%.

The subject of another series is Rattus norvegicus. Description: Antihypertensive activity in Norwegian albino rat assessed as inhibition of DOCA salt-induced systolic blood pressure at 10 mg/kg, po after 480 mins by non-invasive tail-cuff method. It is filed as functional. Conditions: Artery, 8 h. The procedure, abridged: as §1
As to `CCOC(=O)C1=C(C)NC(OC)N(CC(=O)c2ccc(Cl)cc2)C1c1ccccc1` (stereo unspecified), the inhibition in vivo at 10 mg/kg worked out at 46.5%.

The subject of the next series is Rattus norvegicus. The series is described as follows: Antihypertensive activity in Norwegian albino rat assessed as inhibition of DOCA salt-induced diastolic blood pressure at 10 mg/kg, po after 180 mins by invasive carotid artery cannulation method. It is filed as functional. As to conditions: 3 h. The essentials: (§3)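 Male rats (200–250 g), uninephrectomized and given DOCA s.c. (30–50 mg/kg/week) with 1% NaCl drinking water. Anesthetized with pentobarbital (35 mg/kg i.p.); left carotid artery cannulated and exteriorized. After recovery and a baseline reading, compound given orally by feeding needle. Diastolic pressure recorded via transducer at 15, 30, 60, 120 and 180 min. Mean ± S.E.M.; repeated-measures ANOVA.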
With `CCOC(=O)C1=C(C)NC(OC)N(CC(=O)c2ccc(Cl)cc2)C1c1ccccc1` (stereo unspecified), the inhibition in vivo at 10 mg/kg amounted to 37.8%.

A further series has as its system Rattus norvegicus. The series is described as follows: Antihypertensive activity in Norwegian albino rat assessed as inhibition of DOCA salt-induced diastolic blood pressure at 10 mg/kg, po after 30 mins by invasive carotid artery cannulation method. The class given is functional. Conditions: 0.5 h. The essentials:
as §3
As to `CCOC(=O)C1=C(C)NC(OC)N(CC(=O)c2ccc(Cl)cc2)C1c1ccccc1` (stereo unspecified), the inhibition in vivo at 10 mg/kg amounted to 9.99%.

For a further series, the system named is Rattus norvegicus. The series is described as follows: Antiinflammatory activity in Norwegian albino rat assessed as inhibition of carrageenan-induced paw edema at 100 mg/kg, po after administered 60 mins prior to carrageenan-challenge measured after 3 hrs. It is filed as functional.
Conditions: not given
The procedure, abridged: as §2
Take `CCOC(=O)C1=C(C)NC(OC)N(CC(=O)c2ccc(Cl)cc2)C1c1ccccc1` (stereo unspecified): the inhibition in vivo at 100 mg/kg came to 38.4%.

In the next series the test system is Mus musculus. The series is described as follows: Analgesic activity against acetic acid-induced writhing in Swiss albino mouse assessed as protection at 20 mg/kg, po. The class given is functional.
Conditions: not given
The essentials:
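Swiss albino mice (25–30 g), six per group, habituated 30 min individually in the test cage. Compound in 1% CMC given p.o. at 20 mg/kg. 1 h later, acetic acid injected i.p.; writhes (arching of back, body elongation, hind-limb extension) counted 5–15 min after injection. % inhibition = (n−n′)/n×100, where n and n′ are mean writhes in control and test.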
As to `CCOC(=O)C1=C(C)NC(OC)N(CC(=O)c2ccc(Cl)cc2)C1c1ccccc1` (stereo unspecified), the Activity is 41.66%.

For a further series, the system named is Rattus norvegicus. Description: Antihypertensive activity in Norwegian albino rat assessed as inhibition of DOCA salt-induced diastolic blood pressure at 10 mg/kg, po after 15 mins by invasive carotid artery cannulation method. It is filed as functional. Conditions: 0.25 h. The procedure, abridged: as §3
As for `CCOC(=O)C1=C(C)NC(OC)N(CC(=O)c2ccc(Cl)cc2)C1c1ccccc1` (stereo unspecified), the inhibition in vivo at 10 mg/kg came out at 2.35%.

The test system of another series is Rattus norvegicus. Description: Antihypertensive activity in Norwegian albino rat assessed as inhibition of DOCA salt-induced systolic blood pressure at 10 mg/kg, po after 420 mins by non-invasive tail-cuff method. The class given is functional. Conditions: Artery, 7 h. The essentials: as §1
Take `CCOC(=O)C1=C(C)NC(OC)N(CC(=O)c2ccc(Cl)cc2)C1c1ccccc1` (stereo unspecified): the inhibition in vivo at 10 mg/kg was determined as 45%.

Another series deals with Rattus norvegicus. Description: Gastrointestinal toxicity in albino rat assessed as ulcerogenic index at 50 mg/kg, po. As to conditions: in vivo. The class given is organism-based. Details: dose 50 mg/kg, route oral. The procedure, abridged: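 Albino rats (150–200 g), six per group, food but not water withheld 24 h. Compound given p.o. at 50 mg/kg; controls received 1% methyl cellulose. Rats fed 17 h, then killed; stomach opened along greater curvature and examined under 4× magnifier. Lesions scored as large (>2 mm), small (1–2 mm) or punctiform (<1 mm). Severity index = treated mean score minus control mean score.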
In the case of `CCOC(=O)C1=C(C)NC(OC)N(CC(=O)c2ccc(Cl)cc2)C1c1ccccc1` (stereo unspecified), the UI is listed as 0.45.

Another series has as its system Rattus norvegicus. The series is described as follows: Antiinflammatory activity in Norwegian albino rat assessed as inhibition of carrageenan-induced paw edema at 100 mg/kg, po after administered 60 mins prior to carrageenan-challenge measured after 1 hr. The class given is functional.
Conditions: not given
The essentials:
as §2
With `CCOC(=O)C1=C(C)NC(OC)N(CC(=O)c2ccc(Cl)cc2)C1c1ccccc1` (stereo unspecified), the inhibition in vivo at 100 mg/kg was determined as 36.6%.

In another series the test system is Rattus norvegicus. The series is described as follows: Antihypertensive activity in Norwegian albino rat assessed as inhibition of DOCA salt-induced systolic blood pressure at 10 mg/kg, po after 240 mins by non-invasive tail-cuff method. It is filed as functional. Conditions: Artery, 4 h. The procedure, abridged: as §1
For `CCOC(=O)C1=C(C)NC(OC)N(CC(=O)c2ccc(Cl)cc2)C1c1ccccc1` (stereo unspecified), the inhibition in vivo at 10 mg/kg turned out to be 36.7%.

The test system of another series is Rattus norvegicus. Description: Antihypertensive activity in Norwegian albino rat assessed as inhibition of DOCA salt-induced diastolic blood pressure at 10 mg/kg, po after 60 mins by invasive carotid artery cannulation method. It is filed as functional. As to conditions: 1 h. The essentials: as §3
Regarding `CCOC(=O)C1=C(C)NC(OC)N(CC(=O)c2ccc(Cl)cc2)C1c1ccccc1` (stereo unspecified), the inhibition in vivo at 10 mg/kg was 23%.

For another series, the system named is Rattus norvegicus. Description: Antihypertensive activity in Norwegian albino rat assessed as inhibition of DOCA salt-induced diastolic blood pressure at 10 mg/kg, po after 240 mins by invasive carotid artery cannulation method. Conditions: 4 h. The class given is functional.
In the case of `CCOC(=O)C1=C(C)NC(OC)N(CC(=O)c2ccc(Cl)cc2)C1c1ccccc1` (stereo unspecified), the inhibition in vivo at 10 mg/kg worked out at 47.8%.

For the next series, the system named is Rattus norvegicus. The series is described as follows: Antihypertensive activity in Norwegian albino rat assessed as inhibition of DOCA salt-induced diastolic blood pressure at 10 mg/kg, po after 120 mins by invasive carotid artery cannulation method. As to conditions: 2 h. It is filed as functional. The procedure, abridged: as §3
Turning to `CCOC(=O)C1=C(C)NC(OC)N(CC(=O)c2ccc(Cl)cc2)C1c1ccccc1` (stereo unspecified), the inhibition in vivo at 10 mg/kg worked out at 30.1%.

The subject of the next series is Rattus norvegicus. The series is described as follows: Antihypertensive activity in Norwegian albino rat assessed as inhibition of DOCA salt-induced systolic blood pressure at 10 mg/kg, po after 30 mins by non-invasive tail-cuff method. As to conditions: Artery, 0.5 h. It is filed as functional.
Take `CCOC(=O)C1=C(C)NC(OC)N(CC(=O)c2ccc(Cl)cc2)C1c1ccccc1` (stereo unspecified): the inhibition in vivo at 10 mg/kg came to 6.49%.

The next series has as its system Rattus norvegicus. The series is described as follows: Antihypertensive activity in Norwegian albino rat assessed as inhibition of DOCA salt-induced systolic blood pressure at 10 mg/kg, po after 360 mins by non-invasive tail-cuff method. It is filed as functional. As to conditions: Artery, 6 h. The essentials:
as §1
With `CCOC(=O)C1=C(C)NC(OC)N(CC(=O)c2ccc(Cl)cc2)C1c1ccccc1` (stereo unspecified), the inhibition in vivo at 10 mg/kg was found to be 41.5%.

In the next series the test system is Rattus norvegicus. Description: Antihypertensive activity in Norwegian albino rat assessed as inhibition of DOCA salt-induced systolic blood pressure at 10 mg/kg, po after 120 mins by non-invasive tail-cuff method. The class given is functional. Conditions: Artery, 2 h. The procedure, abridged: as §1
In the case of `CCOC(=O)C1=C(C)NC(OC)N(CC(=O)c2ccc(Cl)cc2)C1c1ccccc1` (stereo unspecified), the inhibition in vivo at 10 mg/kg worked out at 20.5%.
